Assay results: ChEMBL document CHEMBL4513216, “Probing the Open Global Health Chemical Diversity Library for Multistage-Active Starting Points for Next-Generation Antimalarials” (ACS Infect Dis, 2020)

Assay: Toxicity liver stage against HepG2, at 10uM
Type: cell-based
Set-up: test concentration 10 uM, cell line HepG2-A16-CD81EGFP
Conditions: human, HepG2-A16-CD81EGFP cells; read-out: INHIBITION
How it was run: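 Uninfected HepG2-A16-CD81EGFP cells, 3 × 10^3 per well, 1536-well, plated on prespotted compound at 10 μM final, parasite-free screening media added to match infected plates; puromycin 10 μM positive, DMSO 0.5% negative; run in parallel with 48 h PbLuc assay at 37 °C, 5% CO2; viability by CellTiter-Glo luminescence, normalized to controls.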

SMILES | cytotoxicity at 10 µM
CCCn1nc(-c2nc(Cc3ccc(OC)cc3)no2)ccc1=O | 0.0197%
CC(O)CN1CCN(C(=O)c2cnn(-c3ccccc3Cl)c2)CC1 (stereo not given) | -8.9%
CC(C)CCN1CCN(C(=O)c2c[nH]c(=O)[nH]2)CC1 | -6.49%
O=C(c1cc2c(s1)CCC2)N1CCCCC1Cn1cccn1 (stereo not given) | -4.86%
C=C(C)COc1cccc(C(=O)N2CCC(O)(c3ccccc3)CC2)c1 | -44.9%
CCc1nnc(SCc2nonc2C)n1C | -1.04%
CCOCCCNC(=O)c1nn(CC)cc1Cl | 2.06%
C=C(C)CSc1nnc(CCNC(=O)OC(C)(C)C)o1 | 8.94%
Nc1cc(-c2cccc3ccnn23)ccn1 | 0.858%
Cc1ncccc1OCC(=O)N1CCN[C@H]2CS(=O)(=O)C[C@H]21 | 13.1%
COc1cccc(N2CCC(CNc3cc(C)nc4ncnn34)C2)c1 (stereo not given) | 59.7%
Cc1nn(C)c2c(N(C)Cc3ccco3)nc(C3CC3)nc12 | 1.58%
COc1cccc(OCCCc2cncc(C(N)=O)c2)c1 | -124%
COc1ccccc1CN(Cc1cccs1)S(=O)(=O)N(C)C(C)C | -46.7%
O=C1CC[C@H]2[C@H](CCN2C(=O)C2CCCO2)N1Cc1cccnc1 (stereo not given in full) | -8.6%
CCOc1ncccc1NC(=O)NCC(C)O (stereo not given) | -5.68%
CCOC(C)c1nc(CNc2cccc(Cl)c2OC)cs1 (stereo not given) | 6.16%
O=C(O)c1cc(S(=O)(=O)Nc2cnn(C3CCOCC3)c2)ccc1F | -10.9%
CCC(CC)C(=O)N1CCN(Cc2cc(=O)c3ccccc3[nH]2)CC1 | -9.55%
CN1C[C@@H](NC(=O)CC(C)(C)C)C[C@H]1c1nc(-c2cnccn2)no1 | 3.08%
CCOC(=O)CC1CCCCN1C(=O)c1cc(=O)[nH]c(=O)[nH]1 (stereo not given) | 5.76%
CC(C)c1nc(CN(C)CC2CCN(CCO)CC2)no1 | -4.32%

SMILES | cytotoxicity at 10 µM
O=C(O)c1nnn(Cc2cccc(C(F)(F)F)c2)c1-c1ccccn1 | 2.27%
Cc1cc(NC(=O)c2nc(N3CCCC3)ncc2Cl)nc(C(C)C)n1 | 69.3%
O=C1OCCC1N1CCN(c2ccccn2)CC1 (stereo not given) | 7.37%
Nc1cc(-c2cc(O)cc(C(=O)O)c2)c2cc[nH]c2n1 | 6.77%
O=C(NC1CC1)[C@H]1C[C@H]2OCC[C@H]2N(CC2CCOCC2)C1 | 2.98%
Cc1cc(NC(=O)NCC(O)c2ccc(F)cc2)n(C)n1 (stereo not given) | -2.69%
CCCn1nc2c(cc1=O)CN(CC(=O)Nc1nnc(C)s1)CC2 | -11.3%
Cc1cccc(NC(=O)c2cccc(OCc3nnnn3C)c2)n1 | 3%
O=C1N(C2CCCCC2)C[C@H]2CN(C3CCC3)CCN12 | 6.44%
Nc1cc2c(nn1)CCN(C(=O)c1cccc3c1OCCO3)C2 | -8.72%
CC(C)N1CCN(C(=O)c2ccccc2NCc2cccnc2)CC1 | -19.4%
NCCC(=O)Nc1ccc(-c2ccccc2)cc1 | -1.81%
COc1cc(N2C[C@@H]3COC[C@]3(COCc3ccncc3)C2)ncn1 | -72.4%
c1cncc(COCc2nnc3n2CCN(Cc2ccoc2)C3)c1 | -11.2%
CSCCC(C)NC(=O)c1cccc(-c2n[nH]c(C)n2)c1 (stereo not given) | 1.31%
CCc1ccc(-c2ncc3c(n2)N(C)CCN(CCN(C)C)C3=O)cc1 | -9.52%
Cn1nc(Cl)cc1C(=O)N1CCC(C(=O)c2nc3ccccc3s2)CC1 | 3.34%
Cn1cc(-c2cc(C(F)(F)F)n(CCCN)n2)cn1 | -6.11%
N#Cc1c2n(c3c(=O)[nH]cnc13)CCCC2 | 2.45%
COCC1CN(Cc2ccoc2)Cc2nn(CC3CC3)cc21 (stereo not given) | -2.24%
CN1CC(=O)N(C2CCNC2)Cc2c(NC3CCCC3)ncnc21 (stereo not given) | 9.46%
O=C(Cc1cccs1)NCC1(O)CCSC1 (stereo not given) | -9.66%

SMILES | cytotoxicity at 10 µM
Cc1cnn(CC2CCCCN2C(=O)c2ccc(CN(C)C)cc2)c1 (stereo not given) | -11.4%
C[C@@H]1CN(C(=O)[C@H]2CCCO2)C[C@]12CCN(c1ccsc1)C2=O | -77.8%
O=c1c2ccc(Cl)cc2ncn1CCCN1CCCCC1CO (stereo not given) | -2.4%
COc1c(CNCc2ccccc2Cn2ccnc2)c(C)nn1C | -9.2%
NC(=O)c1cc2c(nc1CCOCc1ccccc1)CCC2 | 2.99%
CC(C)CS(=O)(=O)CC(=O)N(C)Cc1ccc(OC(F)F)cc1 | 1.13%
Cc1nc(C(=O)NS(=O)(=O)c2cccc(C#N)c2)cs1 | -1.95%
CSC1(CNc2ncc(Br)cn2)CCOCC1 | -8.93%
CNc1ncc(CN(C)Cc2cc(O)c3cc(F)ccc3n2)cn1 | 1.95%
O=C(CC(F)(F)F)N1C[C@H]2CN(CC3CC3)C(=O)[C@H]2C1 | 0.493%
CCc1noc(CC)c1CNC(=O)Nc1cccc(C(=O)N(C)C)c1 | 16.4%
CC(C)(C#N)c1ccc(NS(=O)(=O)CC2CCCCO2)cc1 (stereo not given) | 0.548%
CC(C)c1nc2n(n1)CC(NCc1nc(C3CC3)no1)CC2 (stereo not given) | -7.59%
CCN(CC)C(=O)N1CCOCC1c1c(C)nn(C)c1C (stereo not given) | 11.3%
CC(=O)c1cn(CCC(=O)Nc2c3c(nn2C)CSC3)c2ccccc12 | -1.93%
Cc1nn(C)c(Cl)c1C1CCCN1CC(=O)NCc1ccccn1 (stereo not given) | -2.07%
Cc1nc(-c2ccccc2)n(CC(=O)NC(C)C)n1 | -14.1%
COCc1ccc(C(=O)NS(=O)(=O)c2ccc3c(c2)CCC(=O)N3)cc1 | -1.89%
CCC(SC)C(=O)N1CCC(n2cccn2)CC1 (stereo not given) | -45.8%
O=C(C1CCOCC1)N1CCO[C@@H]2[C@@H](OCc3ccncc3)CC[C@@H]21 | 8.5%
CCn1ccnc1CN1CCC(CNC(=O)c2ccc(C)nc2)C1 (stereo not given) | -8.8%
O=S1(=O)NC(C2CCN(Cc3ccccn3)CC2)Nc2ccccc21 (stereo not given) | -33.6%

SMILES | cytotoxicity at 10 µM
Cc1sc(CN)nc1-c1ccc(Cl)cc1Cl | -1.14%
Nc1cc2c(nn1)CCN(C(=O)CC1CCCCC1)C2 | -2.78%
O=C(NCc1cncc2c1CCN(CC1CCOC1)C2)c1ccco1 (stereo not given) | -9.55%
Cc1cc(Br)ccc1NCC(=O)Nc1cc(C(C)(C)C)no1 | 5.09%
COc1ccc(F)cc1-n1cnc(CCNC(C)=O)c1 | 13.7%
Cc1cc(C(=O)N2CCOC[C@H](Oc3cccnc3)C2)c(C(F)(F)F)o1 | 3.11%
Cc1csc2c(N3CCC(NCCCC4CCOC4)CC3)ncnc12 (stereo not given) | 3.3%
CC(C)c1nc(CNC2CCN(C(=O)OC(C)(C)C)CC2)cs1 | -1.72%
CCN(C)C(=O)c1cccc(S(=O)(=O)NCCc2nc(C)cc(=O)[nH]2)c1 | -39.9%
Cc1nc(NC(C)C)nc2c1CN(Cc1nccn1C)CC2 | 8.13%
O=C(O)c1c(-c2cccnc2)ncc2c1CCN(Cc1ccccn1)C2 | -1.43%
CC(=O)N(c1ccc(C)cc1)c1nc(CN2CCCCC2C)cs1 (stereo not given) | -5.65%
COCC1CN(Cc2ccc(C)o2)Cc2nnn(C)c21 (stereo not given) | -4.53%
CC(C)[C@H]1CN(C2Cc3ccccc3C2)C[C@@H]1NS(=O)(=O)N(C)C | 1.52%
CC(=O)N1CCOC2(CCCN(C(=O)CCN3CCCCC3)C2)C1 (stereo not given) | -2.51%
CN1CCC(N2CCN3C(=O)NC[C@H]3C2)CC1 | 2.26%
Cc1cnn(C2CCCN(C(=O)Cc3cn4ccsc4n3)C2)c1 (stereo not given) | -4.89%
CCC1=N[C@@]2(CC[C@@H]3CN(S(=O)(=O)CC)C[C@@H]32)C(=O)N1CC(C)C | -0.0582%
CC(C)(C)CC(=O)N1CC[C@H]2CC(=O)N(CCc3c[nH]cn3)CC[C@H]2C1 | -3.97%
Cc1nnc(C(C)N2CCc3[nH]c4ccccc4c3C2)o1 (stereo not given) | -9.42%
COc1ccc(CN2Cc3cnn(C)c3C(COCC3CC3)C2)cc1 (stereo not given) | 14.5%
c1ccc(-n2ncc(CN3CCCC(Cn4cncn4)C3)n2)cc1 (stereo not given) | -6.04%

SMILES | cytotoxicity at 10 µM
Cn1cc(N2CC3(CCN(Cc4cccnc4)CC3)OCC2=O)cn1 | -79.3%
O=C(NCc1ccncc1)C1=NOC2(CCCNC2)C1 (stereo not given) | 5.31%
CN(C)c1ccc(NC(=O)NCc2cccs2)cn1 | -1.15%
COCCCN(C)c1cc(C(F)(F)F)nc(-c2cccnc2)n1 | -4.83%
CCCc1nc(CN(CC)C(=O)c2ccc(OC)c(OC)c2)no1 | -6.93%
Cc1cc(C)n(CC(=O)N2CCC(c3nc(C(C)C)no3)CC2)n1 | 9.1%
Cc1ccc(S(=O)(=O)N2CC[C@H]3CO[C@H](CN(C)C)[C@H]3C2)cc1 | -98.3%
CS(=O)(=O)c1nccn1Cc1ccc(Cl)cc1 | -10.4%
CC(C)N(C)Cc1cnc2n1CCN(Cc1ccco1)C2 | 2.22%
CCN(CC)C(=O)CN(C)CCn1nc2ccccn2c1=O | -149%
Cc1noc(-c2ccnc(Oc3ccc(CN4CCCC4)cc3C)c2)n1 | 51.4%
CC(C)CNC(=O)c1nc2c(s1)CCN(C(=O)c1cccnc1)CC2 | 7.1%
O=C1[C@@H]2CC[C@@H](CN(Cc3nnc(C4CC4)o3)C2)N1Cc1cscn1 | 9.57%
O=C1C(N2CC[C@@H](O)C2)CCCN1Cc1cccc(C(F)(F)F)c1 (stereo not given in full) | 1.22%
Cc1cc(NC(=O)NCC(c2ccsc2)N(C)C)n(C)n1 (stereo not given) | -5.33%
COC(=O)c1cc(C(=O)N2CCC(C)CC2)n(-c2ccccc2)n1 | 0.103%
CCN(C)c1ncnc2c1CCN(C(=O)c1ccoc1C)CC2 | -0.675%
Cc1ccc(NC(=O)NCC2(O)CCCC2)cc1C | -6.8%
Cc1ccccc1-c1csc2c(=O)[nH]c(N3CCCC(C(=O)O)C3)nc12 (stereo not given) | -3.16%
CC(C)(C)C(=O)CN1CCc2ccccc2NCCC1=O | -104%
Cc1noc(C)c1NC(=O)N1CCC(NC(=O)OC(C)(C)C)CC1 | 4%
COCc1ccc(C(=O)N2CCN(CC=C(C)C)[C@@H]3CS(=O)(=O)C[C@@H]32)o1 | 17.2%
